In publication PMC7012088 (Cancer Biology & Therapy, 2019):

Assays:
ABCB1 = settings: read-out: IC50 ABCB1 inhibition; in vitro; cited from earlier work
[1] = Botryllamide G plasma pharmacokinetics in wild-type mice; assay type: in vivo; settings: male, FVB, mouse, iv, 13.4 mg/kg
Outline: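 Destructive sampling (n = 3 per timepoint) ran 0.25–24 h into heparinized plasma. Phospholipid-removal/methanol precipitation, then isocratic C18 LC-MS/MS (20–50,000 ng/mL). AUClast used Bailer's method. t1/2 = ln2/terminal kEL, from concentrations above LLOQ.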

[2] = Aqueous solubility in intravenous formulation; assay type: physicochemical; settings: limited the dose to 13.4 mg/kg
[3] = Abcg2 knockout animals (so in the source); cited from earlier work
[4] = Lapatinib brain and plasma exposure in wild-type FVB mice; assay type: in vivo, mouse
[5] = Lapatinib brain and plasma exposure in Mdr1a/Mdr1b; assay type: in vivo, mouse; settings: for lapatinib brain AUC through 8 h: Mdr1a/Mdr1b (-/-) mice; for AUC: male, FVB, mouse, brain, oral

SMILES	IC50 (ABCB1) [µM]	AUC [1] [ng·h/mL]	Cmax [1] [ng/mL]	half-life [1] [h]	aqueous solubility [2]	increase in lapatinib brain concentrations [3]	Kp ([4]; male, FVB, mouse, brain and plasma, oral, 90 mg/kg)	AUC ([4]; male, FVB, mouse, plasma, oral, 90 mg/kg) [ng·h/mL]	lapatinib brain exposure through 1 h (AUC0-1 h) ([4]; wild-type mice, doublet (lapatinib + botryllamide G)) [pg·h/mg]	lapatinib brain exposure AUC through 24 h ([4]; wild-type mice, lapatinib + botryllamide G + tariquidar 4 mg/kg i.v. (triplet)) [pg·h/mg]	lapatinib plasma AUC ([4]; wild-type mice, lapatinib + botryllamide G, 24 h)	lapatinib brain AUC through 24 h ([4]; wild-type mice, lapatinib alone (abstract)) [ng·h/mL]	lapatinib brain exposure through 1 h (AUC0-1 h) ([4]; wild-type mice, singlet (lapatinib alone)) [pg·h/mg]	lapatinib brain exposure through 1 h (AUC0-1 h) ([4]; wild-type mice, singlet (lapatinib alone), listed as Lapatinib) [pg·h/mg]	lapatinib brain exposure through 1 h (AUC0-1 h) ([4]; wild-type mice, triplet (lapatinib + botryllamide G + tariquidar)) [pg·h/mg]	lapatinib brain exposure through 1 h (AUC0-1 h) ([4]; wild-type mice, triplet (lapatinib + botryllamide G + tariquidar), listed as Lapatinib) [pg·h/mg]	lapatinib brain AUC through 8 h ([5]; lapatinib + botryllamide G) [pg·h/mg]	lapatinib brain AUC through 8 h ([5]; lapatinib alone) [pg·h/mg]	AUC [5] [ng·h/mL]	AUC ([5]; 90 mg/kg) [ng·h/mL]
CO/C(=C\c1ccc(O)cc1)C(=O)N/C=C/c1cc(Br)c(O)c(Br)c1 [botryllamide G]	> 50	2090	4110	4.6	poor															
CS(=O)(=O)CCNCc1ccc(-c2ccc3ncnc(Nc4ccc(OCc5cccc(F)c5)c(Cl)c4)c3c2)o1 [lapatinib, N-{3-chloro-4-[(3-fluorobenzyl)oxy]phenyl}-6-[5-({[2-(methylsulfonyl)ethyl]amino}methyl)-2-furyl]-4-quinazolinamine]						approximately 40 fold	0.067	66400	48.3 ± 14.9	2878	71,576 h*pg/mg	4461	120 ± 39.9	120	298 ± 44.6	298	4007	2058	4010	2060
